A selection: hits, their analogues and other compounds. The true share with any hit is near 4.6%.
TAAR1 antag = antagonists of human TAAR1 | CHO RD-HGA16 TAAR1, Fluo-8 calcium fluorescence, antagonist | inhibition, % at 3 µM | hit rate 1.5% among 360,000 | AID 624466;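 active = inhibition above a per-plate cutoff, the mean inhibition of test compounds on that plate plus 3 SD, cut at about 49% in these data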;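 note: 0% = DMSO plus EC80 beta-PEA response and 100% = DMSO alone without agonist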
Target sequence (Q96RJ0 whole entry, looked up): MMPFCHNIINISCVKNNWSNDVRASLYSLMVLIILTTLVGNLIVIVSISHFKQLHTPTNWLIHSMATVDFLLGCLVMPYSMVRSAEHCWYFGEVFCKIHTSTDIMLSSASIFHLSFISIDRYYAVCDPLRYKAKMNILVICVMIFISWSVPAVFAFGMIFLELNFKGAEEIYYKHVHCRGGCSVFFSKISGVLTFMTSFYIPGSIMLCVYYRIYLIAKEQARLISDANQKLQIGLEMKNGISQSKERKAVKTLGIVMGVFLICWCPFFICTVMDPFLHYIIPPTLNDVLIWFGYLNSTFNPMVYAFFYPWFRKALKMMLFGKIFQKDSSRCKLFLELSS
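Assay system: RD-HGA16 CHO cells with stable hTAAR1 and Gα16 / Reagent: EC80 β-phenethylamine stimulus / Doses: 3 µM, single point / Timing: dye loading 75 min at 37 °C, then 30 min room temperature / Measured by: Fluo-8 intracellular calcium dye fluorescence, real-time kinetic reads / Controls: vehicle wells and EC80 agonist wells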
OX1R antag-1 = antagonists of human orexin 1 receptor | CHO/OX1R cells, Fluo-8 calcium fluorescence, orexin A | O43613 | hit rate 0.43% among 330,000 | inhibition, % at 5 µM;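 active = inhibition above its plate's threshold, mean inhibition of all tested compounds on the plate plus 3 SD, cut at about 37% in these data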;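 note: 0% = orexin A challenge wells and 100% = SB-334867-A antagonist wells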
CHO parental Ca = signal in parental CHO cells, OX1R antagonist counter-screen; parental CHO-K1, ATP-induced calcium, Fluo-8 fluorescence; inhibition, % at 5.6 µM; hit rate 0.63% among 330,000;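 active = inhibition above that plate's mean sample inhibition plus 3 SD, cut at about 26% in these data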;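 note: 0% = ATP-challenged DMSO wells and 100% = DMSO wells without ATP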
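Material – parental CHO cells · Reagent – ATP stimulus · Compound – single nominal dose of 5.6 µM per compound · Detection – Fluo-8 fluorescence · Read-out basis – percent inhibition of calcium signal · Controls – ATP-challenged DMSO wells low, unchallenged DMSO wells high · Repeats – no replicates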
GPR7 antag = blocks human GPR7 receptor signaling. P48145. GPR7-expressing cells, fluorescence antagonist assay. inhibition, % at 4.4 µM. hit rate 1.1% among 290,000. AID 1861; in the data active = inhibition above about 16%, passing the limit was not always enough;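 note: cells stimulated with the agonist NPW; 0% = agonist with vehicle and 100% = vehicle without agonist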
Target sequence (P48145 whole entry, looked up): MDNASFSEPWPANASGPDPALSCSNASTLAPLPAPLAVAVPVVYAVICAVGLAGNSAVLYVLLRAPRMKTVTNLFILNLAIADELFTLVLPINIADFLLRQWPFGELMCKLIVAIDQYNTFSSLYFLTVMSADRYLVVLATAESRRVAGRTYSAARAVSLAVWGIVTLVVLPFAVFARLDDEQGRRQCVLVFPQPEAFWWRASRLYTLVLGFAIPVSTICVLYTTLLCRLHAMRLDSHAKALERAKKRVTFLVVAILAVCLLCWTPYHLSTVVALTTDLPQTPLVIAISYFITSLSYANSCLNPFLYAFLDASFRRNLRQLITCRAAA
TAAR1 agonist = human TAAR1 agonism. Q96RJ0. hit rate 0.99% among 360,000. activation, % at 3 µM. CHO RD-HGA16 TAAR1, Fluo-8 calcium fluorescence; vehicle wells 0%, saturating PEA agonist 100%;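 active = activation above the mean activation of all test compounds in the run plus 3 SD, cut at about 38% in these data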
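Test system: RD-HGA16 (CHO) cells co-expressing Gα16 and hTAAR1; dosing: one-point dosing at 3 µM (nominal); timing: 17-24 h seeding, 75 min 37 °C dye, 30 min RT; signal: kinetic Fluo-8 calcium fluorescence; read-out basis: % activation relative to PEA EC100 response; controls: DMSO and PEA EC100; replicates: n 1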
OX1R antag-2 = antagonists of human orexin 1 receptor (OX1R) | O43613 | OX1R-expressing cells, FRET antagonist read-out | inhibition, % at 6.6 µM | hit rate 1.8% among 330,000 | AID 485270; in the data active = inhibition mostly above about 38%, no sharp cut-off; inactive = mostly below about 40%;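 note: 0% = agonist challenge alone and 100% = reference antagonist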
Numbers without * were called inactive; nt = no result given.

SMILES	TAAR1 antag	OX1R antag-1	CHO parental Ca	GPR7 antag	TAAR1 agonist	OX1R antag-2
Cc1csc2c(N3CCN(C(=O)c4ccc(C(C)(C)C)cc4)CC3)ncnc12	-19	27	37*	-7	0	18
C[C@@H]1CN([C@@H](C)CO)C(=O)CCCn2cc(nn2)CO[C@H]1CN(C)C(=O)C1CCCCC1	-7	nt	nt	nt	3	nt
CCCCNc1ccc2c(c1)OC[C@@H](Cc1ccccc1)NS2(=O)=O	-5	nt	nt	nt	3	nt
CN(NC(=O)C(=O)NCc1ccco1)C(=O)NC1CCCCC1	-2	nt	nt	nt	1	nt
COc1cc(NC(=O)c2cccc3c(-c4cnn(C)c4)coc23)cc(OC)c1OC	54*	nt	nt	nt	15	nt
O=S1(=O)c2cccc3cccc(c23)N1Cc1nnc(-c2ccccc2Br)o1	29	11	32*	1	12	72
Cc1ccc2c(c1)-c1c(cnn1CC(=O)N(Cc1ccco1)C1CCCCC1)CO2	8	-13	-12	-4	-1	52*
COc1ccc(N(S(=O)(=O)c2ccccc2)S(=O)(=O)c2ccccc2)c(N)c1	51*	-4	-11	nt	13	20
O=c1c2cc([N+](=O)[O-])cc([N+](=O)[O-])c2[nH]n1-c1ccccc1	-21	-11	-2	-6	2	6
O=C1C=C(N2CCOCC2)c2cccc3cccc1c23	0	nt	nt	nt	11	nt
O=C(c1ccc([N+](=O)[O-])s1)N1CCN(c2ccccn2)CC1	6	-5	1	4	0	46*
O=C(N/N=C/c1sc(N2CCOCC2)nc1-c1ccccc1)c1cccc(S(=O)(=O)N2CCCC2)c1	52*	-5	-10	-17	14	18
CC(Cc1cccs1)NC(=S)Nc1ccc(Cl)cc1 (stereo not given)	12	1	19	-1	13	60*
CN(C(=O)Nc1ccc(Cl)c(Cl)c1)c1ccccc1C(=O)O	20	18	35*	-7	7	10
CC1CN(C(=S)NC(=O)c2ccc([N+](=O)[O-])cc2)CC(C)O1 (stereo not given)	10	-11	-6	-4	1	120*
O=C(c1ccco1)N1CCN(c2c([N+](=O)[O-])nn(-c3ccc(Cl)cc3)[n+]2[O-])CC1	-15	-18	-18	1	-1	42*
Cc1cc(C)n(CCNC(=O)[C@@H](Cc2ccccc2)NC(=O)[C@H]2O[C@@H](n3ccc(=O)[nH]c3=O)[C@H](O)[C@@H]2O)n1	13	nt	nt	nt	1	nt
Cc1ccc(NC(=O)c2ccc(Br)o2)c([N+](=O)[O-])c1	-10	nt	nt	nt	-1	nt
CCOc1[nH]n(-c2ccc(Cl)cc2)c(=O)c1C=Nc1ccc(Cl)cc1	6	-7	38*	-15	1	22
CC(=O)Nc1ccc(OCC(O)Cn2c3ccccc3c3ccccc32)c(C)c1 (stereo not given)	65*	23	9	6	36	16
CCOC(=O)N(C)C[C@@H]1OCc2cn(nn2)CCCC(=O)N([C@H](C)CO)C[C@H]1C	1	nt	nt	nt	1	nt
COc1ccc(NC(=O)/C=C/c2ccc(S(=O)(=O)N3CCOCC3)cc2)cc1	8	11	-5	nt	8	9
OCCCc1nc2n(n1)C(c1cccs1)C=C(c1ccccc1)N2 (stereo not given)	nt	23	33*	5	nt	26
CC(=O)c1ccc(NC(=O)c2cc(CC(C)C)on2)cc1	-12	-7	36*	-9	-1	2
S=C(NCc1ccccc1)N1CCN(c2cccc(Cl)c2)CC1	12	20	13	32*	6	27
SMILES	TAAR1 antag	OX1R antag-1	CHO parental Ca	GPR7 antag	TAAR1 agonist	OX1R antag-2
C/C(=N\Nc1ccc([N+](=O)[O-])cc1)c1ccc(O)cc1	55*	11	-1	2	19	32
COc1ccc2c(Cl)c(C(=O)N/N=C/c3ccc4c(c3)OCO4)sc2c1	10	-4	-21	10	2	16
COc1ccc(-c2c[n+](CC(=O)OC3CC(C)CCC3C(C)C)c3n2CCC3)cc1 (stereo not given)	1	-11	7	42*	3	4
CCN1C(=O)/C(=C2/C=CC=CN2C)SC1=S	-5	4	5	4	6	46*
COCCNC(=O)C1CCCN(C(=O)c2ccc(F)c(C)c2)CC1 (stereo not given)	2	nt	nt	nt	4	nt
Cc1ccc(/C(C#N)=C\c2ccc(N3CCOCC3)o2)cc1	24	-22	-11	5	14	8
CCOc1ccccc1N1CCN(C(=O)CSc2ccc3c(c2)OCCO3)CC1	51*	-12	-27	nt	15	2
O=C(COC(=O)c1c[nH]c(=O)[nH]c1=O)NCc1ccccc1	10	-9	-8	-15	11	7
COc1cc(CNC(=O)c2cccc(COc3ccc(Cl)cc3)c2)cc(OC)c1	33	-12	-23	-2	5	22
COC(=O)c1ccccc1S(=O)(=O)N(Cc1ccco1)Cc1cc2cc(OC)ccc2[nH]c1=O	-4	4	-38	-9	8	41*
CCC(=O)N1CCc2cc(S(=O)(=O)NCCC(=O)N3CC=C(c4ccccc4)CC3)ccc21	17	5	12	-3	4	55*
CCOc1ccccc1C(=O)Nc1cccc2cccnc12	-20	10	-18	-7	4	44*
Cc1ccc(-c2[nH]nc(N)c2N=Nc2ccccc2C)cc1	-11	14	56*	-29	3	48
Nc1c2c(nc3sc4c(c13)CCCC4)-c1ccccc1CC2	9	-7	-10	-4	-3	72*
Cc1nn(-c2ccccc2)c2sc(-c3n[nH]c(=S)o3)cc12	9	5	-14	2	2	41*
O=C(C(=O)N1CCC(CNS(=O)(=O)c2ccc(F)cc2)CC1)c1cccs1	-7	nt	nt	nt	4	nt
CCOc1ncccc1C(=O)Nc1ccc2c(c1)OCO2	-31	-15	-20	-4	-2	12
COc1cccc(Nc2nnc(SCC(=O)Nc3sccc3C(N)=O)s2)c1	68*	15	1	12	12	63
COC(=O)c1cc2c(c3c4cc(OC)ccc4n(C(=O)c4ccccc4)c13)C(=O)N(C1CCCCC1)C2	22	nt	nt	nt	1	nt
O=C(c1ccccc1F)N1CCN(C(=O)C(c2ccccc2)c2ccccc2)CC1	-3	-13	-13	-4	0	8
CCCc1c(-c2ccccc2F)ncn1CCc1ccccc1OC	38	nt	nt	nt	17	nt
CC(=O)Nc1ccc(Nc2ncc([N+](=O)[O-])c(Nc3ccc(NC(C)=O)cc3)n2)cc1	-9	-15	-11	-8	-3	9
CCOC(=O)Cc1csc(SCC(=O)Nc2cccc(Cl)c2)n1	25	5	10	-2	9	34

High-throughput results: PubChem, The Scripps Research Institute Molecular Screening Center
